# STEP block = STEP (human) phosphatase inhibition; 360,000 compounds, 0.25% hits; inhibition, % at 20 µM; recombinant STEP, OMFP fluorogenic substrate, fluorescence; P54829; AID 588621;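 active = inhibition at 20 µM, scaled per plate between control wells, above about 37%, limit read from the data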
#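 Also added – OMFP at 25 µM · Test system – STEP tyrosine phosphatase · Technique – FITC-channel fluorescence of OMFP product · Schedule – 20 min at room temperature, dark · Evaluation – control-normalized % inhibition with plate pattern correction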
# PP5 inh = inhibitors of human protein phosphatase 5 (PP5); P53041; purified PP5c, OMFP substrate fluorescence; inhibition, % at 6.7 µM; 320,000 compounds, 0.18% hits;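 active = inhibition above the campaign's mean inhibition across all tested compounds plus 3 SD, cut at about 9.5% in these data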
# Target sequence (P53041 whole entry, looked up): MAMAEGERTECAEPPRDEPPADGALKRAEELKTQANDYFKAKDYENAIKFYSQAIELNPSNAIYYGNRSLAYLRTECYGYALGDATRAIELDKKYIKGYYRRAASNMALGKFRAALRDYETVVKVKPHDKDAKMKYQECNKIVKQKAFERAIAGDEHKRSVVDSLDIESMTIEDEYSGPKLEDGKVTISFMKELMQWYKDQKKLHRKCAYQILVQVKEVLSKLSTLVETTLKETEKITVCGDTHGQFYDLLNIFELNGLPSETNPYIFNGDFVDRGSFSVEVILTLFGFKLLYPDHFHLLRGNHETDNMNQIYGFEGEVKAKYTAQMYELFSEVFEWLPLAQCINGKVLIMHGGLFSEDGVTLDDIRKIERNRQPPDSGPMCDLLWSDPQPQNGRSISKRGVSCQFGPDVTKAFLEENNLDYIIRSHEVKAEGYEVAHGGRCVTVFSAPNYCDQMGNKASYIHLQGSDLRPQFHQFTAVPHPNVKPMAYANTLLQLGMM
# LMPTP block = LMPTP (human) inhibition. recombinant LMPTP-A, OMFP fluorogenic substrate, fluorescence intensity. inhibition, % at 20 µM. P24666. 360,000 compounds, 0.22% hits;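 active = compounds that cut the enzyme signal by at least half of the control window in the single-dose screen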
#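 test system = LMPTP-A | amount = 0.625 nM LMPTP-A final | reagent = fluorogenic phosphatase substrate OMFP at 400 µM final | incubation = 50 min at room temperature | benchmarks = no-enzyme low control, uninhibited high control | medium = Bis-Tris pH 6.0, DTT, detergent | signal = fluorescence intensity of OMFP turnover product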
# Scp-1 inhibitor = blocks human Scp-1 phosphatase activity | Q9GZU7 | Recombinant Scp1, phosphopeptide, malachite green phosphate absorbance | 340,000 compounds, 0.88% hits | AID 493091 | inhibition, % at 20 µM;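 active = inhibition above about 50% at 20 µM, limit read from the data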
#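 Incubation: 45 min enzyme reaction at room temperature / System: truncated SCP-1 phosphatase (76-261aa) / Reagent: Phospho 17-mer peptide substrate / Buffer or medium: Acidic Tris acetate buffer with magnesium and detergent / Signal: absorbance at 630 nm / Doses: one concentration, 20 µM, with 1.0% DMSO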
# PP1 inh = blocks human PP1-alpha phosphatase, a PP5 counter-screen. inhibition, % at 6.7 µM. 320,000 compounds, 0.9% hits. purified PP1alpha, OMFP fluorescence;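 active = inhibition above the mean inhibition of all tested compounds plus 3 SD, computed separately for each screening campaign, cut at about 15% in these data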
# STEP inh conf = confirmation of human STEP phosphatase inhibitors; inhibition, % at 20 µM; AID 623866; 520 compounds, 32% hits; shares compounds with STEP block; recombinant STEP, OMFP fluorogenic substrate, fluorescence; call rule not given here
# A number is an active result; n = inactive; x = not tested or not shown. This is a sample that favours compounds with a hit; in the whole collection about 1.9% have one here.
SMILES,STEP block,PP5 inh,LMPTP block,Scp-1 inhibitor,PP1 inh,STEP inh conf
Cc1cccc(C(=O)Nc2ccc(C(=O)N/N=C/c3cccnc3)cc2)c1,n,n,n,n,n,x
Cc1ccc(C(=O)Nc2ccccn2)cc1S(=O)(=O)N1CCOCC1,n,n,n,n,n,x
COCCN(C(=S)Nc1ccc(OC)c(Cl)c1)C1CCN(C(C)C)CC1,71,n,n,n,n,n
CN(C)Cc1cc(CN(C)C)c(O)c(CCc2ccccc2)n1,n,n,n,n,n,x
CN1CCN(C2=NC(=O)/C(=C/c3ccccc3OS(=O)(=O)c3ccccc3)S2)CC1,47,n,n,n,n,n
COC(=O)c1ccc(NC(=O)CSc2ccccc2)cc1,n,n,n,n,n,x
S=C1NC[C@H](Cc2ccccc2)N1CC1CCN(CCCC2CCCC2)CC1,43,x,n,n,x,n
COc1ccc(-c2csc3nc(-c4cccnc4)nc(N4CCC(C(N)=O)CC4)c23)cc1OC,50,n,n,n,n,n
COc1cccc(C(=O)/C=C/Nc2ccc(S(=O)(=O)Nc3onc(C)c3C)cc2)c1,43,n,n,n,n,n

# From PubChem
